Values after ≈ are worked out from the molar mass of the structure shown. Active and inactive are the calls of the source. The calls are words filed in the database; no cut-off is given here.
Tests used:
[1] = tested on: Mycobacterium tuberculosis; test: Inhibition of His-tagged Mycobacterium tuberculosis DXR expressed in Escherichia coli BL21(DE3) using DXP as substrate assessed as residual activity at 100 uM preincubated for 10 mins followed by NADPH and substrate addition by spectrophotometric analysis relative to control
Method in brief: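 IMAC-purified His-tagged Mtb Dxr was tested with inhibitor at 100 μM, preincubated 10 min at 37 °C before substrate. NADPH oxidation was followed spectrophotometrically at 37 °C. Inhibition is relative. Duplicate assays.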

[2] = tested on: Mycobacterium tuberculosis; test: Antitubercular activity against Mycobacterium tuberculosis H37Rv ATCC 27294 after 2 weeks; assay type: functional; conditions: H37Rv ATCC 27294, 336 h
Method in brief: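 Mtb H37Rv was grown to OD 0.5 in 7H9 with 0.05% Tween-80, 0.2% glycerol and ADC, then diluted 1:1000. Inhibitors from 50 mg/mL DMSO stocks were serially 2-fold diluted (eight dilutions). Three independent measurements.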

[3] = tested on: Mycobacterium tuberculosis; test: Uncompetitive inhibition of His-tagged Mycobacterium tuberculosis DXR expressed in Escherichia coli BL21(DE3) using DXP as substrate at 5 to 50 uM by Lineweaver-Burk plot analysis in presence of 0.01 to 0.05 uM NADPH
[4] = tested on: Mycobacterium tuberculosis; test: Competitive inhibition of His-tagged Mycobacterium tuberculosis DXR expressed in Escherichia coli BL21(DE3) using DXP as substrate at 5 to 50 uM by Lineweaver-Burk plot analysis in presence of NADPH
Method in brief: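 For mode of inhibition versus DXP, purified His-tagged Mtb Dxr was run at 37 °C with NADPH fixed at 150 µM or 30 µM depending on inhibitor. Enzyme and inhibitor were preincubated 10 min at 37 °C before substrate. NADPH oxidation was followed spectrophotometrically. Duplicates were analysed by Lineweaver-Burk plots.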

[5] = Inhibition of His-tagged Mycobacterium tuberculosis DXR expressed in Escherichia coli BL21(DE3) using DXP as substrate assessed as oxidation of NADPH preincubated for 10 mins followed by NADPH and substrate addition by spectrophotometric analysis
Method in brief: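 Activity was read spectrophotometrically at 37 °C as NADPH oxidation. Enzyme was preincubated with inhibitor for 10 min at 37 °C before substrate. Run in duplicate. IC50 came from nonlinear regression of dose-response plots.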

[6] = tested on: Mycobacterium tuberculosis; test: Noncompetitive inhibition of His-tagged Mycobacterium tuberculosis DXR expressed in Escherichia coli BL21(DE3) using DXP as substrate at 5 to 50 uM by Lineweaver-Burk plot analysis in presence of 0.01 to 0.05 uM NADPH

Work on `O=C(C1CCCCC1)N(O)CCCP(=O)(O)O` yielded an Activity [1] of 80%.
For `CCOP(=O)(CCCN(O)C(=O)CCCc1ccccc1)OCC`, the MIC99 [2] was 200 mg/L (≈ 560 µM).
For `CC(=O)N(O)CCCP(=O)([O-])O.[Na+]`, the MIC99 [2] was > 500 mg/L, the inhibition [3] was “Active” and the inhibition [4] was “Active”. The IC50 [5] was 2.39 µM.
`CC(=O)N(CCCP(=O)(O)O)OCCc1ccccc1` gave an Activity [1] of 81.5%.
`CC(=O)N(CCCP(=O)(O)O)OCCCc1ccccc1` showed an Activity [1] of 77.5%.
`CC(=O)N(CCCP(=O)(O)O)OCC1CCCCC1` gave an Activity [1] of 83.5%.
With `O=C(Cc1ccccc1)N(O)CCCP(=O)(O)O` the IC50 [5] was 26.9 µM.
In the case of `O=CN(O)CCCP(=O)(O)O` [FOSMIDOMYCIN], the MIC99 [2] is reported as > 500 mg/L.
In the case of `O=C(CCCc1ccccc1)N(O)CCCP(=O)([O-])O.[Na+]`, the MIC99 [2] is reported as > 200 mg/L, the inhibition [6] is reported as “Active” and the inhibition [4] is reported as “Active”. The IC50 [5] was 17.8 µM.
Work on `CCOP(=O)(CCCN(O)C=O)OCC` yielded an MIC99 [2] of 250 mg/L (≈ 1050 µM).
Work on `CC(=O)N(CCCP(=O)(O)O)OCc1ccc(C(C)C)cc1` yielded an IC50 [5] of 48.4 µM.

— ChEMBL document CHEMBL3132832, “Design of Potential Bisubstrate Inhibitors against Mycobacterium tuberculosis (Mtb) 1-Deoxy-D-Xylulose 5-Phosphate Reductoisomerase (Dxr)-Evidence of a Novel Binding Mode” (Medchemcomm, 2013)
